Results of several laboratories.
Protocols differ between the studies behind these lines.
ST14: Suppressor of tumorigenicity 14 protein (ST14, Homo sapiens, UniProt Q9Y5Y6)
CDK2 with cyclin A2: Cyclin-dependent kinase 2, with cyclin A2 (CDK2, Homo sapiens, UniProt P24941)

SMILES | target | test | conditions | endpoint | value
O=C(COP(=O)(O)O)[C@@H](O)[C@H](O)[C@H](O)COP(=O)(O)O | Glyceraldehyde-3-phosphate dehydrogenase (GAPDH, Homo sapiens, UniProt P04406) | thermal stability | 5 mM, lysate | ΔTm | 5.9 °C
C=CC[C@H](NC(=O)[C@H](Cc1cscn1)NC(=O)CCc1ccccc1)C(=O)N[C@@H](CCCNC(=N)N)C(=O)c1nc2ccccc2s1 | ST14 | enzyme activity, inhibitor | 0.1 µM | remaining activity | 41%
C[C@H]1C(=O)/C(=C/c2ccccc2)[C@H]2C[C@@H]1N(Cc1ccccc1)C[C@@]2(C)O | Delta-type opioid receptor (Oprd1, Rattus norvegicus, UniProt P33533) | ligand displacement, radioligand | 1 µM | inhibition | 16%
CNc1ncc2c(/C=C/C(=O)N3CCC(OC)CC3)nn(Cc3cccc(C(F)(F)F)c3)c2n1 | Mitogen-activated protein kinase kinase kinase 14 (MAP3K14, Homo sapiens, UniProt Q99558) | enzyme activity, inhibitor, radiometric | 1 µM | remaining activity | 105%
CCCC[C@H](NC(=O)[C@H](Cc1cscn1)NC(=O)CCc1ccccc1)C(=O)N[C@@H](CCCNC(=N)N)C(=O)c1nc2ccccc2s1 | ST14 | enzyme activity, inhibitor | 0.1 µM | remaining activity | 37%
Cc1cc([C@@H](C)Nc2ccccc2C(=O)O)c2nc(N3CCC(F)(F)CC3)c(C#N)c(=O)n2c1 | Mitogen-activated protein kinase 10 (MAPK10, Homo sapiens, UniProt P53779) | binding, competition with immobilised ligand | 10 µM | remaining binding | 100%
CC(=O)Nc1c(N)nc(SCC(=O)N/N=C/c2ccc([N+](=O)[O-])cc2)[nH]c1=O | CDK2 with cyclin A2 | enzyme activity, inhibitor | 20 nM | inhibition | 21.3%
C=CC(=O)N1CCC(COCC(=O)N2CCN(c3nc(-c4cnc(N)nc4C(F)F)nc(N4CCOC[C@@H]4C)n3)CC2)CC1 | ALK tyrosine kinase receptor (ALK, Homo sapiens, UniProt Q9UM73) | binding, competition with immobilised ligand | 1 µM | remaining binding | 72%
N=C(N)NCCC[C@H](NC(=O)[C@H](Cc1ccc(-c2ccccc2)cc1)NC(=O)[C@H](Cc1cscn1)NC(=O)CCc1ccccc1)C(=O)c1nc2ccccc2s1 | ST14 | enzyme activity, inhibitor | 0.1 µM | remaining activity | 30%
COc1cc(-c2cncc3c2CN(C)Cc2cc(N4CCNCC4)ccc2-3)cc(OC)c1OC | Angiopoietin-1 receptor (TEK, Homo sapiens, UniProt Q02763, Y897S) | enzyme activity, inhibitor | 1 µM | remaining activity | 102%
N=C(N)NCCC[C@H](NC(=O)[C@H](CC1CC1)NC(=O)[C@H](Cc1cscn1)NC(=O)CCc1ccccc1)C(=O)c1nc2ccccc2s1 | ST14 | enzyme activity, inhibitor | 0.1 µM | remaining activity | 68%
CC(=O)Nc1c(N)nc(SCC(=O)NN)[nH]c1=O | CDK2 with cyclin A2 | enzyme activity, inhibitor | 0.1 µM | inhibition | 41.2%
N=C(N)NCCC[C@H](NC(=O)C1(NC(=O)[C@H](Cc2cscn2)NC(=O)CCc2ccccc2)CCCC1)C(=O)c1nc2ccccc2s1 | ST14 | enzyme activity, inhibitor | 0.1 µM | remaining activity | 84%
CNC(=O)c1cc(Oc2ccc(NC(=O)Nc3ccc(Cl)c(C(F)(F)F)c3)cc2)ccn1 | CDK2 with cyclin A2 | enzyme activity, inhibitor | 0.5 µM | inhibition | 74%
CC(C)Oc1ccc(S(=O)(=O)c2ccc(Oc3cc(OCC(N)=O)c(C(=O)C(Cl)Cl)cc3[N+](=O)[O-])cc2)cc1 | [Pyruvate dehydrogenase (acetyl-transferring)] kinase isozyme 4, mitochondrial (PDK4, Homo sapiens, UniProt Q16654) | enzyme activity, inhibitor, ATP luminescence | 10 µM | inhibition | 31.5%
